The subject of the test is SCC-12F cells, EGF-induced EGFR degradation, Western blot. Nature of the test: EGFR lysosomal turnover delay in cells – SCC-12F cells, Western blot, mechanism study for Ras-related GTPase inhibitor project (AID 602146). The following applies: at 100 µM, stronger effect = higher value; for EGFR remaining fraction at 60 min: measured here: 60 min time point. In outline: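 Buffer or medium: serum-free DMEM; technique: EGFR Western blot; controls: DMSO-treated cells as degradation reference; times: 2 h compound pretreatment, then EGF exposure up to 2 h; probe or stimulus: EGF, 20 nM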

As to `CC1(C)Cc2c(sc(NC(=S)NC(=O)c3ccc(F)cc3)c2C(=O)O)CO1`, the EGFR remaining fraction at 120 min is 0.241 and the EGFR remaining fraction at 60 min is 0.561.
Taken in the same sequence, the figures for `COc1cccc(C(=O)NC(=S)Nc2sc3c(c2C(=O)O)CC(C)(C)OC3)c1` were 1.24 and 0.651.
For `CC1(C)Cc2c(sc(NC(=S)NC(=O)c3ccc(Br)cc3)c2C(=O)O)CO1`, the EGFR remaining fraction at 120 min was 0.643 and the EGFR remaining fraction at 60 min was 0.696.

(Values after PubChem BioAssay AID602146 (NMMLSC, 2011).)
